Screens as filed in PubChem.
These entries were drawn from the full list.
PGC1a acetyl up: raises PGC1a acetylation signal in U2OS cells; U2OS PGC1a acetylation AlphaScreen, overnight; activation, % at 15.6 µM; 350,000 tested, 0.21% active; AID 651723;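 active = every replicate reaching activation of at least 50%, whatever the mean replicate activation; inconclusive = replicates that disagree or another doubt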;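 also: hits raise the AlphaScreen acetylation signal above neutral controls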
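System: flag-PGC1a/GCN5 U2OS cells / Input: 7000 cells/well / Compound: single test concentration per compound / Incubation: overnight compound treatment, 37 °C / Technique: AlphaScreen on lysates with anti-acetyl-lysine antibody, acceptor and donor beads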
G6PC hep suppr: hepatocyte G6PC expression change via PGC-1a acetylation activation. shares compounds with PGC1a acetyl up. primary mouse hepatocytes, G6PC mRNA qPCR, forskolin. G6PC suppression (normalized activity, % of positive control; higher = more suppression), % at 26 µM. 240 tested, under 10 active. AID 743463;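 active = dose curves showing G6PC suppression whose half-maximal dose is at most twice the top valid dose; inconclusive = flat curves with moderate negative activity, or unreliable fits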;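 also: G6PC expression relative to GAPDH housekeeping gene as delta delta Ct; 0% = median of neutral control wells and 100% = median of positive control wells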
PCK1 hep suppr: PGC-1a acetylation activator altering hepatocyte PCK1 expression | shares compounds with PGC1a acetyl up | primary mouse hepatocytes, PCK1 mRNA qPCR, forskolin-stimulated | PCK1 expression decrease, unspecified at 26 µM | 230 tested, under 10 active | AID 743465;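 active = compounds lowering PCK1 expression whose fitted half-maximal concentration is at most twice the top tested dose; inconclusive = flat fit with moderate opposite-direction effect, or poor fit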;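 also: values are delta delta Ct of PCK1 relative to GAPDH; higher delta delta Ct means lower PCK1 expression so positive values indicate hits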
PGC1a hep suppr: hepatocyte PGC-1a expression change via PGC-1a acetylation activation | shares compounds with PGC1a acetyl up | max activity (PGC-1a expression decrease), % | 240 tested, under 10 active | primary mouse hepatocytes, PGC-1a mRNA qPCR, forskolin; top dose 26 µM;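 active = compound lowering PGC-1a expression with fitted half-maximal concentration at most twice its top tested dose; inconclusive = flat curve with moderate opposite-direction effect, or poor fit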;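 also: 0% = neutral control wells median and 100% = positive control wells median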
* = called active by the depositor; i = inactive; u = inconclusive.

SMILES | PGC1a acetyl up | others
COc1ccc(CC2C(=O)NC(C)C(=O)N(C)C3C(=O)N(C)C(Cc4ccc(O)c(c4)Oc4ccc(cc4)C3O)C(=O)NC(C)C(=O)NC(C)C(=O)N2C)cc1 (stereo not given) | -76
CC1CCOC(=O)C=CC=CC(=O)OC2CC3OC4C5OC5(C)C(O)CC4(COC(=O)C1O)C2(C)C31CO1 (stereo not given) | -77
CC12CCC(O)CC1CCC1C2CCC2(C)C(C3=CC(=O)OC3)CCC12O (stereo not given) | -80
COc1ccc(Oc2cc(NC(=O)c3nn(C)cc3[N+](=O)[O-])cc([N+](=O)[O-])c2)cc1 | -78
CN(C)CCN=Cc1c(O)n(Cc2ccco2)c(=O)[nH]c1=O | 82*
O=c1[nH]c(=S)n(Cc2ccco2)c(O)c1C=NCc1cccs1 | -41
CC(O)C1C=CC=CC(=O)OC2CC3OC4C5OC5(C)C(O)CC4(COC(=O)C(O)C(C)CCO1)C2(C)C31CO1 (stereo not given) | -87
CCOC(=O)C1=Nc2ccccc2/C1=C\c1c(O)n(C)c(=O)n(C)c1=O | -43
CC[C@H](C)[C@@H]1NC(=O)CNC(=O)c2csc(n2)[C@H](C(C)(C)O)OC(=O)C(C)(C)[C@H](CCCC(C)(Cl)Cl)OC(=O)c2csc1n2 | -60
CC(=O)O[C@H]1C[C@@H]2OC3C=C(C)CCC3(C)[C@@]1(C)[C@@]21CO1 (stereo not given in full) | -84
CSCCC(c1nnnn1-c1c(C)cccc1C)N1CCC(n2c(=O)[nH]c3ccccc32)CC1 (stereo not given) | 89* | G6PC hep suppr=i;PCK1 hep suppr=775;PGC1a hep suppr=149
COc1cccc(C(c2nnnn2C2CCCCC2)N2CCC3(CC2)C(=O)NCN3c2ccccc2)c1OC (stereo not given) | 72*
CC(C)(C)n1nnnc1C(CCc1ccccc1)N1CCC2(CC1)C(=O)NCN2c1ccccc1 (stereo not given) | 71*
CC1CCC[C@H](O)CCCCCc2cc(O)cc(O)c2C(=O)O1 (stereo not given in full) | -47
Cc1cccc(C)c1-n1nnnc1C(c1cccs1)N1CCC(n2c(=O)[nH]c3ccccc32)CC1 (stereo not given) | u | G6PC hep suppr=401;PCK1 hep suppr=251;PGC1a hep suppr=377
C[C@H]1[C@@H](OS(=O)(=O)O)C[C@@H]2C[C@H]([C@@H](O)c3cc(=O)[nH]c(=O)[nH]3)NC3=NC[C@H]1N32 | -94
CCCCN1C(=O)NC(=O)C2(Cc3c(nc4c(C)cccn4c3=O)N3CCc4ccccc4C32)C1=O (stereo not given) | 68*
C=C1C(=O)OC2CC(C)C3C=CC(=O)C3(C)C(O)C12 (stereo not given) | -42
Cc1ccc2c(c1)CC1(CN2C)C(=O)NC(=O)N(C(C)C)C1=O (stereo not given) | 51*
CCC1CN2CCc3cc(OC)c(OC)cc3C2CC1CC1NCCc2c1[nH]c1ccc(O)cc21 (stereo not given) | -70
CC1CCCN(CC(=O)N2CCCc3ccccc32)C1 (stereo not given) | -43
CC1CC(C)(O)CC(C(O)CC2CC(=O)NC(=O)C2)C1=O (stereo not given) | -77
CC(=O)OC1CC2OC3C=C(C)CCC3(C)C1(C)C21CO1 (stereo not given) | -87
C=C1C(=O)OC2C1CCC(C)C1(O)C=CC(=O)C21C (stereo not given) | 115*
CNc1cc(Cl)c2nonc2c1[N+](=O)[O-] | -68
SMILES | PGC1a acetyl up | others
CC1=CC2OC3CC4OC(=O)C=CC=CC(C(C)O)OCC(O)C5(C)OC5C(=O)OCC2(CC1O)C4(C)C31CO1 (stereo not given) | -87
CC1=CC2OC3CC4OC(=O)C=CC=CC(=O)OCCC(C)C(O)C(=O)OCC2(CC1)C4(C)C31CO1 (stereo not given) | -77
O=c1[nH]c2ccccc2n1C1CCN(C(CCc2ccccc2)c2nnnn2Cc2ccccc2)CC1 (stereo not given) | -103
O=C1NCN(c2ccccc2)C12CCN(C(c1cccc3ccccc13)c1nnnn1C1CCCCC1)CC2 (stereo not given) | 67* | G6PC hep suppr=-9;PCK1 hep suppr=45;PGC1a hep suppr=u
CN1C(=O)/C(=C\c2ccc(N3CCCCC3)o2)C(=O)NC1=S | 54*
CC(N)C(=O)NC1C2C(=C(O)CC(O)C2O)C(=O)OC1(C)C(Cl)Cl (stereo not given) | -74
CC1CCC/C=C/C2CC(O)CC2C(O)/C=C/C(=O)O1 (stereo not given) | -73
